Values after ≈ are worked out from the molar mass of the structure shown.
How the values were obtained:
Format in all cases: functional
Acinetobacter pittii [1] = test: Antibacterial activity against Acinetobacter genomosp. 3 isolate 109 by Etest method in presence of cloxacillin and efflux pump inhibitor CCCP
Acinetobacter pittii [2] = test: Antibacterial activity against Acinetobacter genomosp. 3 isolate 109 by Etest method in presence of efflux pump inhibitor CCCP
Acinetobacter pittii [3] = test: Antibacterial activity against Acinetobacter genomosp. 3 isolate 60 by Etest method in presence of efflux pump inhibitor CCCP
Acinetobacter pittii [4] = test: Antibacterial activity against Acinetobacter genomosp. 3 isolate 14 by Etest method in presence of cloxacillin
Outline: (§1)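 MICs for AG3 clinical isolates were read by Etest following the manufacturer's instructions. Isolates were stored at –80°C in 10% Brucella glycerol broth before testing.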

Acinetobacter pittii [5] = test: Antibacterial activity against Acinetobacter genomosp. 3 isolate 14 by Etest method in presence of efflux pump inhibitor CCCP
Acinetobacter pittii [6] = test: Antibacterial activity against Acinetobacter genomosp. 3 isolate 14 by Etest method; outline: as §1
Acinetobacter pittii [7] = test: Antibacterial activity against Acinetobacter genomosp. 3 isolate 243 by Etest method in presence of efflux pump inhibitor PAN
Acinetobacter pittii [8] = test: Antibacterial activity against Acinetobacter genomosp. 3 isolate 109 by Etest method in presence of efflux pump inhibitor PAN
Acinetobacter pittii [9] = test: Antibacterial activity against Acinetobacter genomosp. 3 isolate 52 by Etest method in presence of cloxacillin; outline: as §1
Acinetobacter pittii [10] = test: Antibacterial activity against Acinetobacter genomosp. 3 isolate 67 by Etest method in presence of efflux pump inhibitor PAN
Acinetobacter pittii [11] = test: Antibacterial activity against Acinetobacter genomosp. 3 isolate 14 by Etest method in presence of cloxacillin and efflux pump inhibitor PAN
Acinetobacter pittii [12] = test: Antibacterial activity against Acinetobacter genomosp. 3 isolate 60 by Etest method in presence of cloxacillin and efflux pump inhibitor PAN
Acinetobacter pittii [13] = test: Antibacterial activity against Acinetobacter genomosp. 3 isolate 69 by Etest method; outline: as §1
Acinetobacter pittii [14] = test: Antibacterial activity against Acinetobacter genomosp. 3 isolate 195 by Etest method in presence of efflux pump inhibitor PAN
Acinetobacter pittii [15] = test: Antibacterial activity against Acinetobacter genomosp. 3 isolate 243 by Etest method in presence of efflux pump inhibitor CCCP
Acinetobacter pittii [16] = test: Antibacterial activity against Acinetobacter genomosp. 3 isolate 52 by Etest method; outline: as §1
Acinetobacter pittii [17] = test: Antibacterial activity against Acinetobacter genomosp. 3 isolate 243 by Etest method in presence of cloxacillin and efflux pump inhibitor CCCP
Acinetobacter pittii [18] = test: Antibacterial activity against Acinetobacter genomosp. 3 isolate 60 by Etest method in presence of efflux pump inhibitor PAN
Escherichia coli [19] = test: Antibacterial activity against Escherichia coli DH5alpha carrying ampC gene of Acinetobacter genomosp. 3 isolate 195 by Etest method
Outline: (§2)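 E. coli DH5α expressing the AG3 isolate ampC gene, PCR-amplified (high-fidelity system, 28 cycles) and cloned into BamHI/HindIII sites of pBGS18 (kanamycin marker) under the CTX-M-14 β-lactamase promoter. Grown at 37°C in LB, with kanamycin 50 µg/ml when needed. β-Lactam MICs determined by Etest per the manufacturer's instructions.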

Acinetobacter pittii [20] = test: Antibacterial activity against Acinetobacter genomosp. 3 isolate 103 by Etest method in presence of cloxacillin and efflux pump inhibitor PAN
Acinetobacter pittii [21] = test: Antibacterial activity against Acinetobacter genomosp. 3 isolate 69 by Etest method in presence of cloxacillin and efflux pump inhibitor PAN
Acinetobacter pittii [22] = test: Antibacterial activity against Acinetobacter genomosp. 3 isolate 67 by Etest method in presence of cloxacillin; outline: as §1
Acinetobacter pittii [23] = test: Antibacterial activity against Acinetobacter genomosp. 3 isolate 20 by Etest method; outline: as §1
Acinetobacter pittii [24] = test: Antibacterial activity against Acinetobacter genomosp. 3 isolate 195 by Etest method in presence of cloxacillin; outline: as §1
Acinetobacter pittii [25] = test: Antibacterial activity against Acinetobacter genomosp. 3 isolate 56 by Etest method in presence of cloxacillin; outline: as §1
Acinetobacter pittii [26] = test: Antibacterial activity against Acinetobacter genomosp. 3 isolate 67 by Etest method in presence of cloxacillin and efflux pump inhibitor PAN
Acinetobacter pittii [27] = test: Antibacterial activity against Acinetobacter genomosp. 3 isolate 90 by Etest method in presence of cloxacillin and efflux pump inhibitor PAN
Acinetobacter pittii [28] = test: Antibacterial activity against Acinetobacter genomosp. 3 isolate 109 by Etest method; outline: as §1
Escherichia coli [29] = test: Antibacterial activity against Escherichia coli DH5alpha carrying ampC gene of Acinetobacter genomosp. 3 isolate 14 by Etest method; outline: as §2
Acinetobacter pittii [30] = test: Antibacterial activity against Acinetobacter genomosp. 3 isolate 69 by Etest method in presence of cloxacillin; outline: as §1
Escherichia coli [31] = test: Antibacterial activity against Escherichia coli DH5alpha carrying ampC gene of Acinetobacter genomosp. 3 isolate 65 by Etest method; outline: as §2
Acinetobacter pittii [32] = test: Antibacterial activity against Acinetobacter genomosp. 3 isolate 60 by Etest method in presence of cloxacillin; outline: as §1
Acinetobacter pittii [33] = test: Antibacterial activity against Acinetobacter genomosp. 3 isolate 195 by Etest method in presence of efflux pump inhibitor CCCP
Acinetobacter pittii [34] = test: Antibacterial activity against Acinetobacter genomosp. 3 isolate 243 by Etest method; outline: as §1
Acinetobacter pittii [35] = test: Antibacterial activity against Acinetobacter genomosp. 3 isolate 128 by Etest method in presence of cloxacillin; outline: as §1
Acinetobacter pittii [36] = test: Antibacterial activity against Acinetobacter genomosp. 3 isolate 128 by Etest method in presence of efflux pump inhibitor PAN
Acinetobacter pittii [37] = test: Antibacterial activity against Acinetobacter genomosp. 3 isolate 65 by Etest method in presence of cloxacillin; outline: as §1
Acinetobacter pittii [38] = test: Antibacterial activity against Acinetobacter genomosp. 3 isolate 21 by Etest method in presence of cloxacillin; outline: as §1
Acinetobacter pittii [39] = test: Antibacterial activity against Acinetobacter genomosp. 3 isolate 65 by Etest method; outline: as §1
Escherichia coli [40] = test: Antibacterial activity against Escherichia coli DH5alpha by Etest method
Outline: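 E. coli DH5α host strain, grown at 37°C in LB medium. MICs of β-lactams determined by Etest following the manufacturer's instructions.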

Acinetobacter pittii [41] = test: Antibacterial activity against Acinetobacter genomosp. 3 isolate 109 by Etest method in presence of cloxacillin; outline: as §1
Escherichia coli [42] = test: Antibacterial activity against Escherichia coli DH5alpha carrying ampC gene of Acinetobacter genomosp. 3 isolate 56 by Etest method; outline: as §2
Acinetobacter pittii [43] = test: Antibacterial activity against Acinetobacter genomosp. 3 isolate 128 by Etest method in presence of cloxacillin and efflux pump inhibitor CCCP
Acinetobacter pittii [44] = test: Antibacterial activity against Acinetobacter genomosp. 3 isolate 195 by Etest method; outline: as §1
Acinetobacter pittii [45] = test: Antibacterial activity against Acinetobacter genomosp. 3 isolate 69 by Etest method in presence of efflux pump inhibitor CCCP
Acinetobacter pittii [46] = test: Antibacterial activity against Acinetobacter genomosp. 3 isolate 243 by Etest method in presence of cloxacillin and efflux pump inhibitor PAN
Acinetobacter pittii [47] = test: Antibacterial activity against Acinetobacter genomosp. 3 isolate 103 by Etest method in presence of efflux pump inhibitor CCCP
Acinetobacter pittii [48] = test: Antibacterial activity against Acinetobacter genomosp. 3 isolate 90 by Etest method in presence of cloxacillin and efflux pump inhibitor CCCP
Acinetobacter pittii [49] = test: Antibacterial activity against Acinetobacter genomosp. 3 isolate 195 by Etest method in presence of cloxacillin and efflux pump inhibitor CCCP
Acinetobacter pittii [50] = test: Antibacterial activity against Acinetobacter genomosp. 3 isolate 65 by Etest method in presence of efflux pump inhibitor CCCP

CC(=O)OCC1=C(C(=O)O)N2C(=O)[C@@H](NC(=O)Cc3cccs3)[C@H]2SC1 [CEPHALOTHIN]
MIC (Acinetobacter pittii [1]): 24 µg/mL
MIC (Acinetobacter pittii [2]): > 256 µg/mL
MIC (Acinetobacter pittii [3]): > 256 µg/mL
MIC (Acinetobacter pittii [4]): 128 µg/mL
MIC (Acinetobacter pittii [5]): > 256 µg/mL
MIC (Acinetobacter pittii [6]): > 256 µg/mL
MIC (Acinetobacter pittii [7]): > 256 µg/mL
MIC (Acinetobacter pittii [8]): > 256 µg/mL
MIC (Acinetobacter pittii [9]): > 256 µg/mL
MIC (Acinetobacter pittii [10]): > 256 µg/mL
MIC (Acinetobacter pittii [11]): 128 µg/mL
MIC (Acinetobacter pittii [12]): > 256 µg/mL
MIC (Acinetobacter pittii [13]): > 256 µg/mL
MIC (Acinetobacter pittii [14]): > 256 µg/mL
MIC (Acinetobacter pittii [15]): > 256 µg/mL
MIC (Acinetobacter pittii [16]): > 256 µg/mL
MIC (Acinetobacter pittii [17]): 12 µg/mL
MIC (Acinetobacter pittii [18]): > 256 µg/mL
MIC (Escherichia coli [19]): > 256 µg/mL
MIC (Acinetobacter pittii [20]): 192 µg/mL
MIC (Acinetobacter pittii [21]): > 256 µg/mL
MIC (Acinetobacter pittii [22]): 128 µg/mL
MIC (Acinetobacter pittii [23]): > 256 µg/mL
MIC (Acinetobacter pittii [24]): > 256 µg/mL
MIC (Acinetobacter pittii [25]): > 256 µg/mL
MIC (Acinetobacter pittii [26]): 128 µg/mL
MIC (Acinetobacter pittii [27]): 64 µg/mL
MIC (Acinetobacter pittii [28]): > 256 µg/mL
MIC (Escherichia coli [29]): > 256 µg/mL
MIC (Acinetobacter pittii [30]): > 256 µg/mL
MIC (Escherichia coli [31]): 192 µg/mL (≈ 484 µM)
MIC (Acinetobacter pittii [32]): > 256 µg/mL
MIC (Acinetobacter pittii [33]): > 256 µg/mL
MIC (Acinetobacter pittii [34]): > 256 µg/mL
MIC (Acinetobacter pittii [35]): 48 µg/mL
MIC (Acinetobacter pittii [36]): > 256 µg/mL
MIC (Acinetobacter pittii [37]): 128 µg/mL
MIC (Acinetobacter pittii [38]): > 256 µg/mL
MIC (Acinetobacter pittii [39]): > 256 µg/mL
MIC (Escherichia coli [40]): 3 µg/mL (≈ 7.57 µM)
MIC (Acinetobacter pittii [41]): 128 µg/mL
MIC (Escherichia coli [42]): > 256 µg/mL
MIC (Acinetobacter pittii [43]): 32 µg/mL
MIC (Acinetobacter pittii [44]): > 256 µg/mL
MIC (Acinetobacter pittii [45]): > 256 µg/mL
MIC (Acinetobacter pittii [46]): 192 µg/mL
MIC (Acinetobacter pittii [47]): > 256 µg/mL
MIC (Acinetobacter pittii [48]): 24 µg/mL
MIC (Acinetobacter pittii [49]): 96 µg/mL
MIC (Acinetobacter pittii [50]): 128 µg/mL

C[C@@H](O)[C@H]1C(=O)N2C(C(=O)O)=C(S[C@@H]3CN[C@H](C(=O)N(C)C)C3)[C@H](C)[C@H]12 [MEROPENEM]
MIC (Acinetobacter pittii [1]): 0.19 µg/mL
MIC (Acinetobacter pittii [2]): 0.25 µg/mL
MIC (Acinetobacter pittii [3]): 0.5 µg/mL
MIC (Acinetobacter pittii [4]): 0.25 µg/mL
MIC (Acinetobacter pittii [5]): 0.25 µg/mL
MIC (Acinetobacter pittii [6]): 0.5 µg/mL (≈ 1.3 µM)
MIC (Acinetobacter pittii [7]): 0.19 µg/mL
MIC (Acinetobacter pittii [8]): 0.25 µg/mL
MIC (Acinetobacter pittii [9]): 0.19 µg/mL
MIC (Acinetobacter pittii [10]): 0.25 µg/mL
MIC (Acinetobacter pittii [11]): 0.38 µg/mL
MIC (Acinetobacter pittii [12]): 0.75 µg/mL
MIC (Acinetobacter pittii [13]): 0.25 µg/mL (≈ 0.652 µM)
MIC (Acinetobacter pittii [14]): 1 µg/mL
MIC (Acinetobacter pittii [15]): 0.25 µg/mL
MIC (Acinetobacter pittii [16]): 0.5 µg/mL (≈ 1.3 µM)
MIC (Acinetobacter pittii [17]): 0.094 µg/mL
MIC (Acinetobacter pittii [18]): 0.19 µg/mL
MIC (Escherichia coli [19]): 0.032 µg/mL (≈ 0.0834 µM)
MIC (Acinetobacter pittii [20]): 0.75 µg/mL
MIC (Acinetobacter pittii [21]): 0.38 µg/mL
MIC (Acinetobacter pittii [22]): 0.25 µg/mL
MIC (Acinetobacter pittii [23]): 6 µg/mL (≈ 15.6 µM)
MIC (Acinetobacter pittii [24]): 1 µg/mL
MIC (Acinetobacter pittii [25]): 0.38 µg/mL
MIC (Acinetobacter pittii [26]): 0.25 µg/mL
MIC (Acinetobacter pittii [27]): 0.25 µg/mL
MIC (Acinetobacter pittii [28]): 0.38 µg/mL (≈ 0.991 µM)
MIC (Escherichia coli [29]): 0.023 µg/mL (≈ 0.06 µM)
MIC (Acinetobacter pittii [30]): 0.19 µg/mL
MIC (Escherichia coli [31]): 0.023 µg/mL (≈ 0.06 µM)
MIC (Acinetobacter pittii [32]): 0.75 µg/mL
MIC (Acinetobacter pittii [33]): 0.5 µg/mL
MIC (Acinetobacter pittii [34]): 0.25 µg/mL (≈ 0.652 µM)
MIC (Acinetobacter pittii [35]): 0.25 µg/mL
MIC (Acinetobacter pittii [36]): 0.125 µg/mL
MIC (Acinetobacter pittii [37]): 0.19 µg/mL
MIC (Acinetobacter pittii [38]): 0.5 µg/mL
MIC (Acinetobacter pittii [39]): 0.5 µg/mL (≈ 1.3 µM)
MIC (Escherichia coli [40]): 0.008 µg/mL (≈ 0.0209 µM)
MIC (Acinetobacter pittii [41]): 0.25 µg/mL
MIC (Escherichia coli [42]): 0.023 µg/mL (≈ 0.06 µM)
MIC (Acinetobacter pittii [43]): 0.094 µg/mL
MIC (Acinetobacter pittii [44]): 1 µg/mL (≈ 2.61 µM)
MIC (Acinetobacter pittii [45]): 0.25 µg/mL
MIC (Acinetobacter pittii [46]): 0.19 µg/mL
MIC (Acinetobacter pittii [47]): 1 µg/mL
MIC (Acinetobacter pittii [48]): 0.38 µg/mL
MIC (Acinetobacter pittii [49]): 0.38 µg/mL
MIC (Acinetobacter pittii [50]): 0.25 µg/mL
